Experimental data reported in ChEMBL document CHEMBL1250476, “Synthesis and antifungal evaluation of novel triazole derivatives as inhibitors of cytochrome P450 14alpha-demethylase” (2010).
≈ marks a conversion by molar mass, not a printed value.

Each compound was assayed on Kluyveromyces marxianus (assay: Antifungal activity against Candida kefyr by micro-broth dilution method). Conditions: not given.
Type: functional
Procedure, shortened: (§1)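 MIC80 by broth microdilution in 96-well format following NCCLS. Compounds were dissolved in DMSO, serially diluted in growth medium, inoculated and incubated at 35 °C. The endpoint was the first well with about 80% growth reduction versus the drug-free well. Values are means of three replicate tests.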

MIC [µg/mL] | SMILES
0.0625 (≈ 0.129 µM) | CC(C)N(Cc1cn(Cc2cccc(F)c2)nn1)CC(O)(Cn1cncn1)c1ccc(F)cc1F (configuration not stated)
0.25 (≈ 0.515 µM) | CC(C)N(Cc1cn(Cc2ccc(F)cc2)nn1)CC(O)(Cn1cncn1)c1ccc(F)cc1F (configuration not stated)
0.25 (≈ 0.498 µM) | CC(C)N(Cc1cn(Cc2ccccc2Cl)nn1)CC(O)(Cn1cncn1)c1ccc(F)cc1F (configuration not stated)
0.25 (≈ 0.498 µM) | CC(C)N(Cc1cn(Cc2cccc(Cl)c2)nn1)CC(O)(Cn1cncn1)c1ccc(F)cc1F (configuration not stated)

Each compound was assayed on Trichophyton rubrum (assay: Antifungal activity against Trichophyton rubrum by micro-broth dilution method). Conditions: not given.
Type: functional
Procedure, shortened: as §1

MIC [µg/mL] | SMILES
< 0.125 | CC(C)N(Cc1cn(Cc2cccc(F)c2)nn1)CC(O)(Cn1cncn1)c1ccc(F)cc1F (configuration not stated)
2 (≈ 4.12 µM) | CC(C)N(Cc1cn(Cc2ccc(F)cc2)nn1)CC(O)(Cn1cncn1)c1ccc(F)cc1F (configuration not stated)
< 0.125 | CC(C)N(Cc1cn(Cc2ccccc2Cl)nn1)CC(O)(Cn1cncn1)c1ccc(F)cc1F (configuration not stated)
2 (≈ 3.98 µM) | CC(C)N(Cc1cn(Cc2cccc(Cl)c2)nn1)CC(O)(Cn1cncn1)c1ccc(F)cc1F (configuration not stated)

What follows are compounds tested on Cryptococcus neoformans (assay: Antifungal activity against Cryptococcus neoformans after 72 hrs by micro-broth dilution method). Conditions: not given.
Type: functional
Procedure, shortened: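 Cryptococcus neoformans tested by NCCLS micro-broth dilution. Compounds were dissolved in DMSO, serially diluted in medium, inoculated and incubated at 35 °C. MIC80 was read at 72 h as the first well showing approximately 80% growth reduction compared with the drug-free well. Values are the mean of three replicate tests.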

MIC [µg/mL] | SMILES
4 (≈ 8.24 µM) | CC(C)N(Cc1cn(Cc2cccc(F)c2)nn1)CC(O)(Cn1cncn1)c1ccc(F)cc1F (configuration not stated)
8 (≈ 16.5 µM) | CC(C)N(Cc1cn(Cc2ccc(F)cc2)nn1)CC(O)(Cn1cncn1)c1ccc(F)cc1F (configuration not stated)
16 (≈ 31.9 µM) | CC(C)N(Cc1cn(Cc2ccccc2Cl)nn1)CC(O)(Cn1cncn1)c1ccc(F)cc1F (configuration not stated)
32 (≈ 63.7 µM) | CC(C)N(Cc1cn(Cc2cccc(Cl)c2)nn1)CC(O)(Cn1cncn1)c1ccc(F)cc1F (configuration not stated)

What follows are compounds tested on Candida albicans (assay: Antifungal activity against Candida albicans SC5314 after 24 hrs by micro-broth dilution method). Conditions: SC5314, 24 h.
Type: functional
Procedure, shortened: (§2)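 Broth microdilution per NCCLS on Candida albicans. Compounds were dissolved in DMSO, serially diluted in growth medium, inoculated and incubated at 35 °C. Growth was read at 24 h, and MIC80 was taken as the first well with about 80% growth reduction relative to the drug-free control. Values are the mean of three replicates.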

MIC [µg/mL] | SMILES
< 0.125 | CC(C)N(Cc1cn(Cc2cccc(F)c2)nn1)CC(O)(Cn1cncn1)c1ccc(F)cc1F (configuration not stated)
0.25 (≈ 0.515 µM) | CC(C)N(Cc1cn(Cc2ccc(F)cc2)nn1)CC(O)(Cn1cncn1)c1ccc(F)cc1F (configuration not stated)
< 0.125 | CC(C)N(Cc1cn(Cc2ccccc2Cl)nn1)CC(O)(Cn1cncn1)c1ccc(F)cc1F (configuration not stated)
< 0.125 | CC(C)N(Cc1cn(Cc2cccc(Cl)c2)nn1)CC(O)(Cn1cncn1)c1ccc(F)cc1F (configuration not stated)

The compounds below were run on Candida parapsilosis (assay: Antifungal activity against Candida parapsilosis by micro-broth dilution method). Conditions: Lodderomyces parapsilosis.
Type: functional
Procedure, shortened: as §1

MIC [µg/mL] | SMILES
0.25 (≈ 0.515 µM) | CC(C)N(Cc1cn(Cc2cccc(F)c2)nn1)CC(O)(Cn1cncn1)c1ccc(F)cc1F (configuration not stated)
4 (≈ 8.24 µM) | CC(C)N(Cc1cn(Cc2ccc(F)cc2)nn1)CC(O)(Cn1cncn1)c1ccc(F)cc1F (configuration not stated)
2 (≈ 3.98 µM) | CC(C)N(Cc1cn(Cc2ccccc2Cl)nn1)CC(O)(Cn1cncn1)c1ccc(F)cc1F (configuration not stated)
4 (≈ 7.97 µM) | CC(C)N(Cc1cn(Cc2cccc(Cl)c2)nn1)CC(O)(Cn1cncn1)c1ccc(F)cc1F (configuration not stated)

The compounds below were run on Candida tropicalis (assay: Antifungal activity against Candida tropicalis by micro-broth dilution method). Conditions: not given.
Type: functional
Procedure, shortened: as §1

MIC [µg/mL] | SMILES
< 0.125 | CC(C)N(Cc1cn(Cc2cccc(F)c2)nn1)CC(O)(Cn1cncn1)c1ccc(F)cc1F (configuration not stated)
1 (≈ 2.06 µM) | CC(C)N(Cc1cn(Cc2ccc(F)cc2)nn1)CC(O)(Cn1cncn1)c1ccc(F)cc1F (configuration not stated)
1 (≈ 1.99 µM) | CC(C)N(Cc1cn(Cc2ccccc2Cl)nn1)CC(O)(Cn1cncn1)c1ccc(F)cc1F (configuration not stated)
2 (≈ 3.98 µM) | CC(C)N(Cc1cn(Cc2cccc(Cl)c2)nn1)CC(O)(Cn1cncn1)c1ccc(F)cc1F (configuration not stated)

Each compound was assayed on Candida albicans (assay: Antifungal activity against Candida albicans Y0109 after 24 hrs by micro-broth dilution method). Conditions: Y0109, 24 h.
Type: functional
Procedure, shortened: as §2

MIC [µg/mL] | SMILES
0.0156 (≈ 0.0321 µM) | CC(C)N(Cc1cn(Cc2cccc(F)c2)nn1)CC(O)(Cn1cncn1)c1ccc(F)cc1F (configuration not stated)
0.25 (≈ 0.515 µM) | CC(C)N(Cc1cn(Cc2ccc(F)cc2)nn1)CC(O)(Cn1cncn1)c1ccc(F)cc1F (configuration not stated)
0.0039 (≈ 0.00777 µM) | CC(C)N(Cc1cn(Cc2ccccc2Cl)nn1)CC(O)(Cn1cncn1)c1ccc(F)cc1F (configuration not stated)
0.0156 (≈ 0.0311 µM) | CC(C)N(Cc1cn(Cc2cccc(Cl)c2)nn1)CC(O)(Cn1cncn1)c1ccc(F)cc1F (configuration not stated)

These compounds were tested on Aspergillus fumigatus (assay: Antifungal activity against Aspergillus fumigatus by micro-broth dilution method). Conditions: not given.
Type: functional
Procedure, shortened: as §1

MIC [µg/mL] | SMILES
> 64 | CC(C)N(Cc1cn(Cc2cccc(F)c2)nn1)CC(O)(Cn1cncn1)c1ccc(F)cc1F (configuration not stated)
> 64 | CC(C)N(Cc1cn(Cc2ccc(F)cc2)nn1)CC(O)(Cn1cncn1)c1ccc(F)cc1F (configuration not stated)
> 64 | CC(C)N(Cc1cn(Cc2ccccc2Cl)nn1)CC(O)(Cn1cncn1)c1ccc(F)cc1F (configuration not stated)
> 64 | CC(C)N(Cc1cn(Cc2cccc(Cl)c2)nn1)CC(O)(Cn1cncn1)c1ccc(F)cc1F (configuration not stated)
